Assay results from ChEMBL document CHEMBL1153560, “In vitro activities of doripenem and six comparator drugs against 423 aerobic and anaerobic bacterial isolates from infected diabetic foot wounds” (2008).
≈ marks a conversion by molar mass, not a printed value.

Legend:
Format in all cases: functional
[1] = test system: Escherichia coli; assay: Antibacterial activity against Escherichia coli isolated from patient with diabetic foot infection after 18 to 24 hrs by broth microdilution method
Summary of the method: (§1)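 Isolates were subcultured on Trypticase soy blood agar and tested by broth microdilution in cation-adjusted Mueller-Hinton broth. In-house trays of twofold drug dilutions were stored at −70°C. Overnight colonies gave a final inoculum of about 5 × 10^5 CFU/ml. Plates were read after 18 to 24 h at 37°C.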

[2] = test system: Enterobacter cloacae; assay: Antibacterial activity against Enterobacter cloacae isolated from patient with diabetic foot infection assessed as percent resistant isolates after 18 to 24 hrs by broth microdilution method
Summary of the method: (§2)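 Aerobes subcultured on Trypticase soy blood agar, then broth microdilution in cation-adjusted Mueller-Hinton broth. Trays prepared in-house with twofold dilutions and stored at −70°C. Overnight colonies suspended to about 5 × 10^5 CFU/ml final. Read after 18 to 24 h at 37°C. QC strains included S. aureus ATCC 29213 and E. coli ATCC 25922.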

[3] = test system: Staphylococcus epidermidis; assay: Antibacterial activity against Staphylococcus epidermidis isolated from patient with diabetic foot infection assessed as percent resistant isolates after 18 to 24 hrs by broth microdilution method; summary of the method: as §2
[4] = test system: Pseudomonas aeruginosa; assay: Antibacterial activity against Pseudomonas aeruginosa isolated from patient with diabetic foot infection assessed as percent resistant isolates after 18 to 24 hrs by broth microdilution method; summary of the method: as §2
[5] = test system: Proteus vulgaris; assay: Antibacterial activity against Proteus vulgaris isolated from patient with diabetic foot infection assessed as percent resistant isolates after 18 to 24 hrs by broth microdilution method; summary of the method: as §2
[6] = test system: Streptococcus agalactiae; assay: Antibacterial activity against Streptococcus agalactiae isolated from patient with diabetic foot infection assessed as percent resistant isolates after 18 to 24 hrs by broth microdilution method
Summary of the method: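 Streptococci subcultured on Trypticase soy blood agar and tested by broth microdilution in cation-adjusted Mueller-Hinton broth with lysed horse blood. In-house twofold dilution trays stored at −70°C. About 5 × 10^5 CFU/ml final inoculum from overnight colonies. Read after 18 to 24 h at 37°C.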

[7] = test system: Klebsiella pneumoniae; assay: Antibacterial activity against Klebsiella pneumoniae isolated from patient with diabetic foot infection after 18 to 24 hrs by broth microdilution method; summary of the method: as §1
[8] = test system: Corynebacterium minutissimum; assay: Antibacterial activity against Corynebacterium minutissimum isolated from patient with diabetic foot infection assessed as percent resistant isolates after 48 hrs by broth microdilution method
Summary of the method: (§3)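 Isolates subcultured on Trypticase soy blood agar. Broth microdilution in cation-adjusted Mueller-Hinton broth with lysed horse blood, using in-house twofold dilution trays stored at −70°C. Inoculum from overnight colonies at about 5 × 10^5 CFU/ml final. Read after 18 to 24 h at 37°C, up to 48 h for some Corynebacterium strains.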

[9] = test system: Providencia rettgeri; assay: Antibacterial activity against Proteus rettgeri isolated from patient with diabetic foot infection after 18 to 24 hrs by broth microdilution method; summary of the method: as §1
[10] = test system: Proteus mirabilis; assay: Antibacterial activity against Proteus mirabilis isolated from patient with diabetic foot infection assessed as percent resistant isolates after 18 to 24 hrs by broth microdilution method; summary of the method: as §2
[11] = test system: Staphylococcus haemolyticus; assay: Antibacterial activity against Staphylococcus haemolyticus isolated from patient with diabetic foot infection after 18 to 24 hrs by broth microdilution method
[12] = test system: Corynebacterium urealyticum; assay: Antibacterial activity against Corynebacterium urealyticum isolated from patient with diabetic foot infection after 48 hrs by broth microdilution method
Summary of the method: (§4)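 Isolates were subcultured on Trypticase soy blood agar. Broth microdilution used cation-adjusted Mueller-Hinton broth with lysed horse blood, in-house trays of twofold drug dilutions stored at −70°C. Colonies from overnight growth gave a final inoculum of about 5 × 10^5 CFU/ml. Trays were read after 18 to 24 h at 37°C, up to 48 h for some strains.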

[13] = test system: Staphylococcus aureus; assay: Antibacterial activity against methicillin-sensitive Staphylococcus aureus isolated from patient with diabetic foot infection assessed as percent resistant isolates after 18 to 24 hrs by broth microdilution method
Summary of the method: (§5)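 Isolates grown on Trypticase soy blood agar, then tested by broth microdilution in unsupplemented cation-adjusted Mueller-Hinton broth. In-house trays held serial twofold drug dilutions and were stored at −70°C. Overnight colonies were suspended to a final inoculum near 5 × 10^5 CFU/ml, and trays read after 18–24 h at 37°C. QC strains: S. aureus ATCC 29213, E. coli ATCC 25922.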

[14] = test system: Corynebacterium amycolatum; assay: Antibacterial activity against Corynebacterium amycolatum isolated from patient with diabetic foot infection after 48 hrs by broth microdilution method; summary of the method: as §4
[15] = test system: Providencia rettgeri; assay: Antibacterial activity against Proteus rettgeri isolated from patient with diabetic foot infection assessed as percent resistant isolates after 18 to 24 hrs by broth microdilution method; summary of the method: as §2
[16] = test system: Corynebacterium simulans; assay: Antibacterial activity against Corynebacterium simulans isolated from patient with diabetic foot infection after 48 hrs by broth microdilution method; summary of the method: as §4
[17] = test system: Staphylococcus aureus; assay: Antibacterial activity against methicillin-resistant Staphylococcus aureus isolated from patient with diabetic foot infection assessed as percent resistant isolates after 18 to 24 hrs by broth microdilution method; summary of the method: as §5
[18] = test system: Corynebacterium accolens; assay: Antibacterial activity against Corynebacterium accolens isolated from patient with diabetic foot infection after 48 hrs by broth microdilution method; summary of the method: as §4
[19] = test system: Corynebacterium simulans; assay: Antibacterial activity against Corynebacterium simulans isolated from patient with diabetic foot infection assessed as percent resistant isolates after 48 hrs by broth microdilution method; summary of the method: as §3
[20] = test system: Corynebacterium amycolatum; assay: Antibacterial activity against Corynebacterium amycolatum isolated from patient with diabetic foot infection assessed as percent resistant isolates after 48 hrs by broth microdilution method; summary of the method: as §3
[21] = test system: Staphylococcus aureus; assay: Antibacterial activity against methicillin-resistant Staphylococcus aureus isolated from patient with diabetic foot infection after 18 to 24 hrs by broth microdilution method; summary of the method: as §5
[22] = test system: Staphylococcus aureus; assay: Antibacterial activity against methicillin-sensitive Staphylococcus aureus isolated from patient with diabetic foot infection after 18 to 24 hrs by broth microdilution method
Summary of the method: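 Subcultured on Trypticase soy blood agar, then broth microdilution in cation-adjusted Mueller-Hinton broth. Trays were made in-house with serial twofold drug dilutions and stored at −70°C. Inoculum was colonies from overnight growth, final approximately 5 × 10^5 CFU/ml. MIC was read after 18 to 24 h at 37°C. QC strains: S. aureus ATCC 29213 and E. coli ATCC 25922.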

[23] = test system: Corynebacterium minutissimum; assay: Antibacterial activity against Corynebacterium minutissimum isolated from patient with diabetic foot infection after 48 hrs by broth microdilution method; summary of the method: as §4
[24] = test system: Klebsiella pneumoniae; assay: Antibacterial activity against Klebsiella pneumoniae isolated from patient with diabetic foot infection assessed as percent resistant isolates after 18 to 24 hrs by broth microdilution method; summary of the method: as §2
[25] = test system: Klebsiella oxytoca; assay: Antibacterial activity against Klebsiella oxytoca isolated from patient with diabetic foot infection assessed as percent resistant isolates after 18 to 24 hrs by broth microdilution method; summary of the method: as §2
[26] = test system: Corynebacterium jeikeium; assay: Antibacterial activity against Corynebacterium jeikeium isolated from patient with diabetic foot infection assessed as percent resistant isolates after 48 hrs by broth microdilution method; summary of the method: as §3
[27] = test system: Corynebacterium xerosis; assay: Antibacterial activity against Corynebacterium xerosis isolated from patient with diabetic foot infection after 48 hrs by broth microdilution method; summary of the method: as §4
[28] = test system: Pseudomonas aeruginosa; assay: Antibacterial activity against Pseudomonas aeruginosa isolated from patient with diabetic foot infection after 18 to 24 hrs by broth microdilution method; summary of the method: as §1

## C[C@@H](O)[C@H]1C(=O)N2C(C(=O)O)=C(SCCNC=N)C[C@H]12 [IMIPENEM ANHYDROUS]
[1]
  MIC50: 0.125 µg/mL (≈ 0.418 µM)
  MIC90: 0.25 µg/mL (≈ 0.835 µM)
[2]
  Activity: 0%
[3]
  Activity: 67%
[4]
  Activity: 13%
[5]
  Activity: 0%
[6]
  Activity: 0%
[7]
  MIC50: 0.25 µg/mL (≈ 0.835 µM)
  MIC90: 1 µg/mL (≈ 3.34 µM)
[8]
  Activity: 30%
[9]
  MIC50: 0.5 µg/mL (≈ 1.67 µM)
  MIC90: 4 µg/mL (≈ 13.4 µM)
[10]
  Activity: 0%
[11]
  MIC50: 0.06 µg/mL (≈ 0.2 µM)
  MIC90: 16 µg/mL (≈ 53.4 µM)
[12]
  MIC50: 0.25 µg/mL (≈ 0.835 µM)
  MIC90: 32 µg/mL (≈ 107 µM)
[13]
  Activity: 0%
[14]
  MIC50: 0.25 µg/mL (≈ 0.835 µM)
  MIC90: 32 µg/mL (≈ 107 µM)
[15]
  Activity: 0%
[16]
  MIC50: 0.03 µg/mL (≈ 0.1 µM)
  MIC90: 0.125 µg/mL (≈ 0.418 µM)
[17]
  Activity: 100%
[18]
  MIC50: 0.03 µg/mL (≈ 0.1 µM)
  MIC90: 0.125 µg/mL (≈ 0.418 µM)
[19]
  Activity: 0%
[20]
  Activity: 7%
[21]
  MIC50: 0.25 µg/mL (≈ 0.835 µM)
  MIC90: 4 µg/mL (≈ 13.4 µM)
[22]
  MIC50: ≤ 0.015 µg/mL
  MIC90: 0.03 µg/mL (≈ 0.1 µM)
[23]
  MIC50: 0.25 µg/mL (≈ 0.835 µM)
  MIC90: 32 µg/mL (≈ 107 µM)
[24]
  Activity: 0%
[25]
  Activity: 0%
[26]
  Activity: 30%
[27]
  MIC50: 0.03 µg/mL (≈ 0.1 µM)
  MIC90: 0.125 µg/mL (≈ 0.418 µM)
[28]
  MIC50: 2 µg/mL (≈ 6.68 µM)
  MIC90: 8 µg/mL (≈ 26.7 µM)

## C[C@@H](O)[C@H]1C(=O)N2C(C(=O)O)=C(S[C@@H]3CN[C@H](C(=O)N(C)C)C3)[C@H](C)[C@H]12 [MEROPENEM]
[1]
  MIC50: 0.03 µg/mL (≈ 0.0782 µM)
  MIC90: 0.03 µg/mL (≈ 0.0782 µM)
[2]
  Activity: 0%
[3]
  Activity: 67%
[4]
  Activity: 7%
[5]
  Activity: 0%
[6]
  Activity: 0%
[7]
  MIC50: 0.03 µg/mL (≈ 0.0782 µM)
  MIC90: 0.06 µg/mL (≈ 0.156 µM)
[8]
  Activity: 20%
[9]
  MIC50: 0.06 µg/mL (≈ 0.156 µM)
  MIC90: 0.125 µg/mL (≈ 0.326 µM)
[10]
  Activity: 0%
[11]
  MIC50: 1 µg/mL (≈ 2.61 µM)
  MIC90: 32 µg/mL (≈ 83.4 µM)
[12]
  MIC50: 1 µg/mL (≈ 2.61 µM)
  MIC90: 16 µg/mL (≈ 41.7 µM)
[13]
  Activity: 0%
[15]
  Activity: 0%
[16]
  MIC50: 0.125 µg/mL (≈ 0.326 µM)
  MIC90: 0.25 µg/mL (≈ 0.652 µM)
[17]
  Activity: 100%
[18]
  MIC50: 0.125 µg/mL (≈ 0.326 µM)
  MIC90: 0.25 µg/mL (≈ 0.652 µM)
[19]
  Activity: 0%
[20]
  Activity: 7%
[21]
  MIC50: 2 µg/mL (≈ 5.22 µM)
  MIC90: 16 µg/mL (≈ 41.7 µM)
[22]
  MIC50: 0.06 µg/mL (≈ 0.156 µM)
  MIC90: 0.125 µg/mL (≈ 0.326 µM)
[23]
  MIC50: 1 µg/mL (≈ 2.61 µM)
  MIC90: 16 µg/mL (≈ 41.7 µM)
[24]
  Activity: 0%
[25]
  Activity: 0%
[26]
  Activity: 20%
[27]
  MIC50: 0.125 µg/mL (≈ 0.326 µM)
  MIC90: 0.25 µg/mL (≈ 0.652 µM)
[28]
  MIC50: 0.5 µg/mL (≈ 1.3 µM)
  MIC90: 4 µg/mL (≈ 10.4 µM)
